Tests used:
[1] = test system: Rattus norvegicus; assay: Neurotoxicity in rat assessed as motor impairment at 30 to 100 mg/kg, po after 2 to 4 hrs by rotarod test; format: toxicity, organism-based; parameters: route oral; details: in vivo
Summary of the method: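 Rats were trained on a rotarod for 3 min at 10 rpm, then given a single oral dose of test agent or vehicle and tested at 2 and 4 h post-dose. During testing the rod ran at 10 rpm for 60 s, then accelerated to 60 rpm. Time to fall after the start of acceleration was recorded. Impairment was defined as >20% reduction in latency.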

[2] = test system: Rattus norvegicus; assay: Analgesic activity in po dosed rat spinal nerve ligation neuropathic pain model assessed as reversal of allodynia measured after 4 hrs; format: functional, organism-based
Summary of the method: (§1)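 Rat spinal nerve ligation model. Seven days after surgery, rats received a single oral dose (3, 10 or 30 mg/kg) of test agent or vehicle. Tactile allodynia was scored at 2, 4, 8 and 24 h post-dose with calibrated von Frey filaments using an up-down paradigm. Threshold is the force giving a 50% withdrawal rate. %MPE = (post-compound − post-SNL)/(pre-SNL − post-SNL) × 100, where 100% is full reversal.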

[3] = test system: Rattus norvegicus; assay: Analgesic activity in po dosed rat spinal nerve ligation neuropathic pain model assessed as reversal of allodynia measured at 2 to 4 hrs; format: functional; summary of the method: as §1
[4] = test system: Rattus norvegicus; assay: Analgesic activity in rat spinal nerve ligation neuropathic pain model assessed as reversal of allodynia at 10 mg/kg, po measured at 24 hrs relative to control; format: functional; summary of the method: as §1
[5] = test system: Rattus norvegicus; assay: Analgesic activity in rat spinal nerve ligation neuropathic pain model assessed as reversal of allodynia at 3 mg/kg, po measured at 24 hrs relative to control; format: functional; summary of the method: as §1
[6] = test system: Rattus norvegicus; assay: Analgesic activity in rat spinal nerve ligation neuropathic pain model assessed as reversal of allodynia at 30 mg/kg, po measured at 8 hrs relative to control; format: functional; summary of the method: as §1
[7] = test system: Rattus norvegicus; assay: Analgesic activity in rat spinal nerve ligation neuropathic pain model assessed as reversal of allodynia at 3 mg/kg, po measured at 8 hrs relative to control; format: functional; summary of the method: as §1
[8] = test system: Rattus norvegicus; assay: Analgesic activity in rat spinal nerve ligation neuropathic pain model assessed as reversal of allodynia at 30 mg/kg, po measured at 4 hrs relative to control; format: functional; summary of the method: as §1
[9] = test system: Rattus norvegicus; assay: Analgesic activity in rat spinal nerve ligation neuropathic pain model assessed as reversal of allodynia at 10 mg/kg, po measured at 4 hrs relative to control; format: functional; summary of the method: as §1
[10] = test system: Rattus norvegicus; assay: Analgesic activity in rat spinal nerve ligation neuropathic pain model assessed as reversal of allodynia at 3 mg/kg, po measured at 4 hrs relative to control; format: functional; summary of the method: as §1
[11] = test system: Rattus norvegicus; assay: Analgesic activity in rat spinal nerve ligation neuropathic pain model assessed as reversal of allodynia at 10 mg/kg, po measured at 2 hrs relative to control; format: functional; summary of the method: as §1
[12] = test system: Rattus norvegicus; assay: Analgesic activity in rat spinal nerve ligation neuropathic pain model assessed as reversal of allodynia at 30 mg/kg, po measured at 2 hrs relative to control; format: functional; summary of the method: as §1
[13] = target: Mu-type opioid receptor (Homo sapiens) (UniProt P35372); assay: Binding affinity to mu opioid receptor (unknown origin) at 25 uM relative to control
Mu-type opioid receptor (Homo sapiens), sequence (P35372 whole entry): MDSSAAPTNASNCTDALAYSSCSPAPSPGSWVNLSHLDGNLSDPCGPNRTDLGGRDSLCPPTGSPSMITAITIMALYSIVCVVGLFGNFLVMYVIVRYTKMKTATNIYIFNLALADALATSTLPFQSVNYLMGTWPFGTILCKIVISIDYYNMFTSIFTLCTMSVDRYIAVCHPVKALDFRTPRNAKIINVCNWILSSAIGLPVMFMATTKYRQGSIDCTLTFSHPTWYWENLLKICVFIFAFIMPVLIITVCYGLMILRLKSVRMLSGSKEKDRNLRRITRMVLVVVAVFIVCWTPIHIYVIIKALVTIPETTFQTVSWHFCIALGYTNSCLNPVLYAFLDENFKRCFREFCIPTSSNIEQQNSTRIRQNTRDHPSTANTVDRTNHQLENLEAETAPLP

[14] = target: Delta-type opioid receptor (Homo sapiens) (UniProt P41143); assay: Binding affinity to delta opioid receptor (unknown origin) at 25 uM relative to control
[15] = target: Cannabinoid receptor 2 (Homo sapiens) (UniProt P34972); assay: Binding affinity to CB2 receptor (unknown origin) at 25 uM relative to control
Cannabinoid receptor 2 (Homo sapiens), sequence (P34972 whole entry): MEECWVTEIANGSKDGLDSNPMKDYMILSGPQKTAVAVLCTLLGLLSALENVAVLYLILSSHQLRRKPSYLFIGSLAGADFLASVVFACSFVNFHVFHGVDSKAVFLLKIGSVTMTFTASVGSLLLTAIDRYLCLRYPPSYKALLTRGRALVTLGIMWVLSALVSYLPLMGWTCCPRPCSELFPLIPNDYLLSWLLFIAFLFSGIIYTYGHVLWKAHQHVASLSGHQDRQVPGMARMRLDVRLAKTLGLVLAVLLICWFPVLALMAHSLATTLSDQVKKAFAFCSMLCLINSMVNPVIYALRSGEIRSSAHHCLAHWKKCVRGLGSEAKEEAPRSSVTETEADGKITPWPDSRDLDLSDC

[16] = target: T1, B1 bradykinin receptor (Homo sapiens) (UniProt P46663); assay: Binding affinity to BK1 receptor (unknown origin) at 25 uM relative to control
T1 sequence (whole entry): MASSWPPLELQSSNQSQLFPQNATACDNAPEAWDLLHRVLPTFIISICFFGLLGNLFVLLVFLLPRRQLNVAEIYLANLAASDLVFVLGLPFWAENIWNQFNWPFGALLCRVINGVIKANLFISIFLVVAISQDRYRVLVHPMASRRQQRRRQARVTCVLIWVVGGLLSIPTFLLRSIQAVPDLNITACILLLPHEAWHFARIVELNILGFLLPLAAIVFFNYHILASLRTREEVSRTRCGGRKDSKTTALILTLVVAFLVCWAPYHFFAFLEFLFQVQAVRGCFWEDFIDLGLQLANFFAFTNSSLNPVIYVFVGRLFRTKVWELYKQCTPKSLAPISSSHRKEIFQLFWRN

[17] = target: Prostaglandin G/H synthase 1 (Homo sapiens) (UniProt P23219); assay: Binding affinity to COX1 (unknown origin) at 25 uM relative to control
[18] = target: T2, Sodium channel protein type 9 subunit alpha (Homo sapiens, UniProt Q15858); assay: Binding affinity to resting state of human NaV1.7 channel by whole-cell patch clamp assay
T2 sequence (Q15858 whole entry, looked up): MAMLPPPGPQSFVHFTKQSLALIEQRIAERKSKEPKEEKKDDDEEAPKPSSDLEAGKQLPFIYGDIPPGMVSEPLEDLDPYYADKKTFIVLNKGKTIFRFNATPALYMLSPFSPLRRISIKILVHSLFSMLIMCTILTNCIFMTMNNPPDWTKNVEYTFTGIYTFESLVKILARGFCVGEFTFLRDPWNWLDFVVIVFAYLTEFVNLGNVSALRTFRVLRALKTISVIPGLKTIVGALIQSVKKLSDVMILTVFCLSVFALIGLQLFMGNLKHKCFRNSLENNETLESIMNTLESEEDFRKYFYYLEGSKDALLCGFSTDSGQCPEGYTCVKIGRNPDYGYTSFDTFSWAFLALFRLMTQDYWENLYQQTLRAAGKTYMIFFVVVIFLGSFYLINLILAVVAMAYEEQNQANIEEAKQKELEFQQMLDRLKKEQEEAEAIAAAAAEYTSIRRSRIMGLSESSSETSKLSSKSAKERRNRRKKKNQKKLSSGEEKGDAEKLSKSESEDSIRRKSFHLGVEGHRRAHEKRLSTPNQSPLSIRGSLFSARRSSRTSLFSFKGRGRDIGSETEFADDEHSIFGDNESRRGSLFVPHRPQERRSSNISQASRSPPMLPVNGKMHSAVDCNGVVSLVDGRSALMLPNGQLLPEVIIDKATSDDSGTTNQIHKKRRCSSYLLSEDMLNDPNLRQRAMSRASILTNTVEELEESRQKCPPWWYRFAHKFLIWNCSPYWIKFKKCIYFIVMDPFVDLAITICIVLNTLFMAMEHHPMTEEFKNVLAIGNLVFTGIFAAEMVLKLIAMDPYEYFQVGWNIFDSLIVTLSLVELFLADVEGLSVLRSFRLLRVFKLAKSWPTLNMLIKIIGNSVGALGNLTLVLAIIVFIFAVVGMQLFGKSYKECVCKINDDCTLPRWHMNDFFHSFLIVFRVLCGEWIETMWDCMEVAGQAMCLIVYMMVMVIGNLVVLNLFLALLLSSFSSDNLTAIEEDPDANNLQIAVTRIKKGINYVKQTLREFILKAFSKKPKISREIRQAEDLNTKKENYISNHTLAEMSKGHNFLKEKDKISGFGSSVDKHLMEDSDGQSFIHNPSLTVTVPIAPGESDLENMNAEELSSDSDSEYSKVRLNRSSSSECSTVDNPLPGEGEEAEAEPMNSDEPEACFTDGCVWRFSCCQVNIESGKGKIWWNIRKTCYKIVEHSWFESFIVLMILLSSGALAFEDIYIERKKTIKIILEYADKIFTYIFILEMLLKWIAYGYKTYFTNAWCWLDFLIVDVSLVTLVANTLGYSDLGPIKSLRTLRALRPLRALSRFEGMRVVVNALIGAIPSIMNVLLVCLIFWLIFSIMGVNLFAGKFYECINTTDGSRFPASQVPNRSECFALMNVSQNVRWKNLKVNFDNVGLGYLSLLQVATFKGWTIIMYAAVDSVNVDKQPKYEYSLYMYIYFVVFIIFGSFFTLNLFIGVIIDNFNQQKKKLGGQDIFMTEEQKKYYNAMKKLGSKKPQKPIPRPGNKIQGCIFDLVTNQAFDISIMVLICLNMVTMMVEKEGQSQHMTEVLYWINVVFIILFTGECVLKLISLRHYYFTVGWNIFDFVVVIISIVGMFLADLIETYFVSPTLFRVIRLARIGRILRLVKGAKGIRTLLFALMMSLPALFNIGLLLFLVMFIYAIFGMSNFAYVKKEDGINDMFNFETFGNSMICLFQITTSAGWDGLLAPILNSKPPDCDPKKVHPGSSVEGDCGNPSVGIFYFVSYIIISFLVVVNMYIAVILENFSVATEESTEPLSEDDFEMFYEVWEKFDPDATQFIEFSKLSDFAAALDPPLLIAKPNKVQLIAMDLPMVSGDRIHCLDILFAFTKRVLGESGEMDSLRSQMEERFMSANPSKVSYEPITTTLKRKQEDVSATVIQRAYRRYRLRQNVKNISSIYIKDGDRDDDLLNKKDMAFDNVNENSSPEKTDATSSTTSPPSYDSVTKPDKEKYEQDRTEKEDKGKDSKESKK
Summary of the method: (§2)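 Manual whole-cell voltage clamp measuring block of resting and inactivated channel states at room temperature. Data acquired at 50 kHz, filtered at 10 kHz. Bath: 40 mM NaCl, 120 mM NMDG-Cl, 1 mM KCl, 2.7 mM CaCl2, 0.5 mM MgCl2, 10 mM NMDG-HEPES, pH 7.4.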

[19] = target: T3, Sodium channel protein type 5 subunit alpha (Homo sapiens, UniProt Q14524); assay: Binding affinity to resting state of human NaV1.5 channel by whole-cell patch clamp assay; details: read-out: K
T3 sequence (Q14524 whole entry): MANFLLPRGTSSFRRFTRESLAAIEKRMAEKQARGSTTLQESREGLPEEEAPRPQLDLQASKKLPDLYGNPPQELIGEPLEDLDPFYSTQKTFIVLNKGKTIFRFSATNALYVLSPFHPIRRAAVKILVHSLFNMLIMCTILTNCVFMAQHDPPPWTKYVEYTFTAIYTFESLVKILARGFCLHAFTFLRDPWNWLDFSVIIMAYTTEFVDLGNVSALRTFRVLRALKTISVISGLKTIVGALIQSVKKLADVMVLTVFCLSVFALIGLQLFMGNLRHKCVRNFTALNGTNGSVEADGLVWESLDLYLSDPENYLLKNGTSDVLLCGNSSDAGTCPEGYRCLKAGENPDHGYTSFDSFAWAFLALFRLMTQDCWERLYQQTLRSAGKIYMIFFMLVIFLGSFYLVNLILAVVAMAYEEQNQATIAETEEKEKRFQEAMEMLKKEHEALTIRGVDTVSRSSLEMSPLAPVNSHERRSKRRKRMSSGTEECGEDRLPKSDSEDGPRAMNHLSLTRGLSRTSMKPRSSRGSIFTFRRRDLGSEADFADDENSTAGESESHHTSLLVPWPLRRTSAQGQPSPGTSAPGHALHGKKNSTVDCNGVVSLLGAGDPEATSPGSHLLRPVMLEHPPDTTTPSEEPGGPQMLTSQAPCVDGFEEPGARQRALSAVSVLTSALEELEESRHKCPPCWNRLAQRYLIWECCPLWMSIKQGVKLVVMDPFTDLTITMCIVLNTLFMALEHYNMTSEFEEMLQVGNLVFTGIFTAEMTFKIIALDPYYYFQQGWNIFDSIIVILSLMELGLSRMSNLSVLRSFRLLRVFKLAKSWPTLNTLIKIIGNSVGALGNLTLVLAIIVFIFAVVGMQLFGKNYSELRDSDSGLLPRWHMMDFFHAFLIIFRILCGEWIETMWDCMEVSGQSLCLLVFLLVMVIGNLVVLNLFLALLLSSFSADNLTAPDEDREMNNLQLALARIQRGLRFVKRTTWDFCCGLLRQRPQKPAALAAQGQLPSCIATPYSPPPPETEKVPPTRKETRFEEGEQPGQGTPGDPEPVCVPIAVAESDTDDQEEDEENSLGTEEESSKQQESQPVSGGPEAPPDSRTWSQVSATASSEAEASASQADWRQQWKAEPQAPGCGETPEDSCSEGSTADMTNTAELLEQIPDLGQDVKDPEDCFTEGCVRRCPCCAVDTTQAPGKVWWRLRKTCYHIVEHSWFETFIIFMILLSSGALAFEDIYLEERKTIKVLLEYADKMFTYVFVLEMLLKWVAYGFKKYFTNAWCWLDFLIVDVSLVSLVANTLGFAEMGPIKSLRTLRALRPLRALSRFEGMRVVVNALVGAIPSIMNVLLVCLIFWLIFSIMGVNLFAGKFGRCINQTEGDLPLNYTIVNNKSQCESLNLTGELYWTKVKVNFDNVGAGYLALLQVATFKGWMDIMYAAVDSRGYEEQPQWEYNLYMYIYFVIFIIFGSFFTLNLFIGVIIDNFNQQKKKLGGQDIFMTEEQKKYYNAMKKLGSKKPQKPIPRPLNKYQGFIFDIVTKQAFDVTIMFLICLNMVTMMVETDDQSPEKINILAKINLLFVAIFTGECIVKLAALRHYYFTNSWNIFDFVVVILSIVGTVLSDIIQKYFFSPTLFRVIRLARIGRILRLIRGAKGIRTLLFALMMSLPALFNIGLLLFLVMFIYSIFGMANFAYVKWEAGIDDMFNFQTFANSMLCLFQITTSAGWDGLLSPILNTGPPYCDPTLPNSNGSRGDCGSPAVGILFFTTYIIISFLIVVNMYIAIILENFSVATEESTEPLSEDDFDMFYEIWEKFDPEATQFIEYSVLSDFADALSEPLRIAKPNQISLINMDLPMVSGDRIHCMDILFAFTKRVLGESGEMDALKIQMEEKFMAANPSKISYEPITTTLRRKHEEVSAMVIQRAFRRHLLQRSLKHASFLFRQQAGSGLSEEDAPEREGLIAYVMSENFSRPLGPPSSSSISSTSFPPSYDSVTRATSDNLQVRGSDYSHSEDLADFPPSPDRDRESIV

[20] = target: Sodium channel protein type 10 subunit alpha (Homo sapiens) (UniProt Q9Y5Y9); assay: Binding affinity to inactivated state of NaV1.8 channel (unknown origin) by whole-cell patch clamp assay; summary of the method: as §2
[21] = target: T3, Sodium channel protein type 5 subunit alpha; assay: Binding affinity to inactivated state of human NaV1.5 channel by whole-cell patch clamp assay; details: read-out: K
[22] = target: Sodium channel protein type 8 subunit alpha (Homo sapiens) (UniProt Q9UQD0); assay: Binding affinity to inactivated state of NaV1.6 channel (unknown origin) by whole-cell patch clamp assay; summary of the method: as §2
[23] = target: T2, Sodium channel protein type 9 subunit alpha; assay: Binding affinity to inactivated state of human NaV1.7 channel by whole-cell patch clamp assay; summary of the method: as §2
[24] = target: T2, Sodium channel protein type 9 subunit alpha; assay: Binding affinity to inactivated state of human NaV1.7 channel assessed as inhibition of current evoked by 6 ms depolarizations to 0 mV from holding potential -70 mV at 3 uM by whole-cell patch clamp assay relative to vehicle-treated control
[25] = Plasma clearance in Sprague-Dawley rat at 3 mg/kg, po and 1 mg/kg, iv; format: ADME, organism-based
Summary of the method: (§3)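 Fasted male Sprague–Dawley rats (n = 3 per route) were dosed with 1.5 mg/mL solutions in PEG300/water or DMSO/PEG300/water, either 1.0 mg/kg iv via femoral-vein cannula or 3.0 mg/kg by oral gavage. Blood was sampled at 5 min (iv only), 15 and 30 min, and 1, 2, 4, 6 and 8 h. Plasma levels were measured by LC–MS/MS after acetonitrile protein precipitation.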

[26] = Half life in Sprague-Dawley rat at 3 mg/kg, po and 1 mg/kg, iv; format: ADME, organism-based; details: in vivo; summary of the method: as §3
[27] = test system: Rattus norvegicus; assay: Dose normalized AUC in Sprague-Dawley rat at 3 mg/kg, po; format: ADME, organism-based; parameters: dose 3 mg/kg, route oral; details: in vivo; summary of the method: as §3
[28] = target: hERG (KCNH2) (Homo sapiens, UniProt Q12809); assay: Displacement of [35S]-MK0499 from human ERG expressed in HEK293 cell membranes at 10 uM after 2 hrs by liquid scintillation counting analysis relative to control; details: membranes of HEK293 cells that express human ERG, probe [35S]-MK0499
Summary of the method: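 hERG binding assay measuring displacement of 35S-labelled MK-0499, a known hERG blocker.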

[29] = Oral bioavailability in Sprague-Dawley rat at 3 mg/kg; format: ADME, organism-based; details: in vivo; summary of the method: as §3

## O=C(N[C@H](Cc1ccccc1F)C(=O)N[C@@H]1CCc2c(F)c(F)cc(F)c2N(C2CC2)C1=O)C1CC1C(F)(F)F (some centres undefined)
[1]
  Activity: Non-toxic
[2]
  Activity: Dose-dependent effect
[3]
  ED50: 15 mg/kg
[4]
  Activity: 4%
[5]
  Activity: 1%
[6]
  Activity: 28%
[7]
  Activity: 7%
[8]
  Activity: 55%
[9]
  Activity: 39%
[10]
  Activity: 18%
[11]
  Activity: 43%
[12]
  Activity: 62%
[13]
  Activity: < 50%
[14]
  Activity: < 50%
[15]
  Activity: < 50%
[16]
  Activity: < 50%
[17]
  Activity: < 50%
[18]
  K: 24 µM
[19]
  Kd: > 10000 nM
[20]
  K: 3.02 µM
[21]
  Kd: 2380 nM
[22]
  K: 3.88 µM
[23]
  K: 0.44 µM
[24]
  inhibition: 48%
[25]
  clearance: 43 mL/min/kg
[26]
  half-life: 1.9 h
[27]
  AUC/dose: 0.72 µM·h/mg/kg
[28]
  inhibition at 2 h, 10 µM: 26%
[29]
  bioavailability: 100%

— ChEMBL document CHEMBL2390921, “A novel benzazepinone sodium channel blocker with oral efficacy in a rat model of neuropathic pain” (Bioorg Med Chem Lett, 2013)
